Results on 2 compounds are retold here after ChEMBL document CHEMBL4004807 (J Med Chem, 2017).

Structures are written as SMILES. Calls of active or inactive are those of the source. The calls are words filed in the database; no cut-off is given here.

Series [1] deals with Rattus norvegicus. Description: Unbound Cmax in Sprague-Dawley rat at 10 mg/kg, po administered via gavage as single dose. It counts as ADME, organism-based. Particulars: in vivo.
Series [2] concerns Rattus norvegicus. Description: Cardioprotective effect in Sprague-Dawley rat monocrotaline model of pulmonary arterial hypertension assessed as reduction of MCT-induced increase of pulmonary arterial pressue at 30 mg/kg administered via oral gavage twice daily for 21 consecutive days starting 24 hrs after monocrotaline challenge. It counts as functional, organism-based. The gist of the method:
(§1)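 Male rats given 60 mg/kg monocrotaline sc on day 1 (sham: saline) under 30 mg/kg ip pentobarbital; from next day for 20 days dosed by oral gavage twice daily at 10 or 30 mg/kg in 20% HPBCD in saline (vehicle control). Day 21: RV/(LV+S) weights; mPAP via catheter under 60 mg/kg pentobarbital (30 mg/kg group, n = 5); H&E lung sections, 5 animals/group.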

Series [3] concerns Rattus norvegicus. Description: Inhibition of hypertrophic response in Sprague-Dawley rat monocrotaline model of pulmonary arterial hypertension assessed as reduction of MCT-induced increase in pulmonary vessel wall thickness at 30 mg/kg administered via oral gavage twice daily for 21 consecutive days starting 24 hrs after monocrotaline challenge by morphometric analysis. It counts as functional, organism-based. Summed up:
as §1

For series [4], the system named is Rattus norvegicus. Description: Inhibition of right ventricle hypertrophic response in Sprague-Dawley rat monocrotaline model of pulmonary arterial hypertension assessed as reduction of MCT-induced increase in ratio of right ventricular weight to left ventricle plus septum weight administered via oral gavage twice daily for 21 consecutive days starting 24 hrs after monocrotaline challenge. Type of series: functional. The gist of the method: as §1

The test system of series [5] is Plasma. In words: Drug metabolism in bile-duct cannulated rat plasma assessed as 2-(2-(((1r,4r)-4-(((4-chlorophenyl)(4-hydroxyphenyl)carbamoyloxy)methyl)cyclohexyl)methoxy)acetoxy)ethanesulfonic acid formation. Type of series: ADME, cell-free.
For series [6], the system named is Plasma. Description: Drug metabolism in bile-duct cannulated rat plasma assessed as 2-(((1r,4r)-4-(((4-chlorophenyl)(4-hydroxyphenyl)carbamoyloxy)methyl)cyclohexyl)methoxy)acetic acid formation. It counts as ADME, cell-free.
A short description of series [7]: Drug uptake in bile-duct cannulated rat urine. Type of series: ADME. Particulars: in vivo.
Series [8] is described as follows: Total clearance in Beagle dog at 0.2 mg/kg, iv. Conditions: in vivo. Type of series: ADME, organism-based, Canis lupus familiaris.
Series [9] deals with Prostaglandin E2 receptor EP2 subtype (Homo sapiens) (UniProt P43116). In words: Agonist activity at recombinant human EP2 receptor expressed in CHO-K1 cells assessed as increase in intracellular cAMP level up to 10 uM after 1 hr incubation by HTRF method. It counts as functional, cell-based. (Cyclic AMP is a second messenger, typically raised through Gs and lowered through Gi signalling.)
Chain of Prostaglandin E2 receptor EP2 subtype (Homo sapiens) (P43116 whole entry): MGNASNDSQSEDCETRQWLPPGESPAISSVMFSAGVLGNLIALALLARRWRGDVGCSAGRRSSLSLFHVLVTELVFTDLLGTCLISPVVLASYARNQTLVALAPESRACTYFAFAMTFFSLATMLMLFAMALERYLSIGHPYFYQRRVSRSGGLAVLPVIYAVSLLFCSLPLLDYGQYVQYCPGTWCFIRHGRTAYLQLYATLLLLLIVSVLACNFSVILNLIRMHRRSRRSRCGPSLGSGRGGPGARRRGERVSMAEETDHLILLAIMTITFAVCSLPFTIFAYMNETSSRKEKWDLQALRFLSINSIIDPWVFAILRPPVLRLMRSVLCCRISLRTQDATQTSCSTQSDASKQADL

Series [10] can be described thus: Total clearance in cynomolgus monkey at 0.1 mg/kg, iv. Type of series: ADME, organism-based, Macaca fascicularis. Particulars: in vivo.
The target of series [11] is T1, Prostaglandin E2 receptor EP3 subtype (Homo sapiens, UniProt P43115).
T1 sequence (P43115 whole entry): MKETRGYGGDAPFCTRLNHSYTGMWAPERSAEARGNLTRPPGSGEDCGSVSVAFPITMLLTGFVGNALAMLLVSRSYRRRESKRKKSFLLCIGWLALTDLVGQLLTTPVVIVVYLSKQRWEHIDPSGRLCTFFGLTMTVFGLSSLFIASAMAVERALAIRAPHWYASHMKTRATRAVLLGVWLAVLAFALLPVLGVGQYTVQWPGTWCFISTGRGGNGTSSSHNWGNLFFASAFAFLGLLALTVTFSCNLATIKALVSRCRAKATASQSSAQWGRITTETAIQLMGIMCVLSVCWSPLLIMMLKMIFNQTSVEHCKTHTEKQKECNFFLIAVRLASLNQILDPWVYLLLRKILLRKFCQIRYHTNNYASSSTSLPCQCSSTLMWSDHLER
Description: Agonist activity at recombinant human EP3v6 receptor expressed in melanophores assessed as induction of pigment redistribution up to 10 uM after 90 mins. Conditions: 1.5 h. Summed up: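 Melanophores electroporated with 20 μg human EP3v6 plasmid per 400 μL cells, grown 48 h at 27 °C. Assay buffer 0.7× PBS pH 7.3 with 20 nM melatonin to aggregate pigment, 90 min at room temperature, 650 nm baseline; compounds added (10-point, 5-fold dilutions, top 10 μM final), 90 min room temperature, absorbance reread.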

Series [12] is described as follows: Volume of distribution at steady state in Beagle dog at 0.2 mg/kg, iv. It counts as ADME, organism-based, Canis lupus familiaris. Conditions: in vivo.
Series [13] in a line: Drug uptake in bile-duct cannulated rat bile. It counts as ADME. Particulars: in vivo.
Series [14] concerns Plasma. Description: Drug uptake in bile-duct cannulated rat plasma. It counts as ADME, cell-free.
Series [15] relates to Rattus norvegicus. In words: AUC (0 to infinity) in Sprague-Dawley rat at 10 mg/kg, po. It counts as ADME, organism-based. Also on record: dose 10 mg/kg, route oral, time infinity. Conditions: in vivo. Summed up:
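Sprague-Dawley rats, single oral dose of 10.0 mg/kg; AUC0-inf from plasma concentrations.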

Series [16] is described as follows: Drug metabolism in bile-duct cannulated rat bile assessed as 2-(2-(((1r,4r)-4-(((4-chlorophenyl)(phenyl)carbamoyloxy)methyl)cyclohexyl)methoxy)acetoxy)ethanesulfonic acid formation. It counts as ADME.
Series [17] in a line: Volume of distribution at steady state in cynomolgus monkey at 0.1 mg/kg, iv. Type of series: ADME, organism-based, Macaca fascicularis. Particulars: in vivo.
A short description of series [18]: Total clearance in Sprague-Dawley rat plasma at 2 mg/kg, iv or 10 mg/kg, po. Type of series: ADME, organism-based.
Series [19] addresses Prostaglandin E2 receptor EP4 subtype (Homo sapiens) (UniProt P35408). Description: Agonist activity at recombinant human EP4 receptor expressed in CHO-K1 cells assessed as increase in intracellular cAMP level up to 10 uM after 1 hr incubation by HTRF method. Type of series: functional, cell-based.
Series [20] can be described thus: Drug degradation in simulated gastric fluid after 3 hrs. Summed up: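 Incubated in simulated gastric fluid at room temperature for 3 h; conversion to parent monitored.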
Series [21] deals with Plasma. In words: Drug level in bile-duct cannulated rat plasma treated with 2-(((1r,4r)-4-(((4-chlorophenyl)(phenyl)carbamoyloxy)methyl)cyclohexyl)methoxy)acetic acid. Type of series: ADME, cell-free.
Series [22] concerns Plasma. Description: Drug metabolism in po dosed rat plasma assessed as ralinepag formation. Type of series: ADME, organism-based. Conditions: in vivo.
Series [23] is described as follows: Drug level in bile-duct cannulated rat bile treated with 2-(((1r,4r)-4-(((4-chlorophenyl)(phenyl)carbamoyloxy)methyl)cyclohexyl)methoxy)acetic acid. It counts as ADME. Particulars: in vivo.

Chain of Prostaglandin E2 receptor EP4 subtype (Homo sapiens) (P35408 whole entry): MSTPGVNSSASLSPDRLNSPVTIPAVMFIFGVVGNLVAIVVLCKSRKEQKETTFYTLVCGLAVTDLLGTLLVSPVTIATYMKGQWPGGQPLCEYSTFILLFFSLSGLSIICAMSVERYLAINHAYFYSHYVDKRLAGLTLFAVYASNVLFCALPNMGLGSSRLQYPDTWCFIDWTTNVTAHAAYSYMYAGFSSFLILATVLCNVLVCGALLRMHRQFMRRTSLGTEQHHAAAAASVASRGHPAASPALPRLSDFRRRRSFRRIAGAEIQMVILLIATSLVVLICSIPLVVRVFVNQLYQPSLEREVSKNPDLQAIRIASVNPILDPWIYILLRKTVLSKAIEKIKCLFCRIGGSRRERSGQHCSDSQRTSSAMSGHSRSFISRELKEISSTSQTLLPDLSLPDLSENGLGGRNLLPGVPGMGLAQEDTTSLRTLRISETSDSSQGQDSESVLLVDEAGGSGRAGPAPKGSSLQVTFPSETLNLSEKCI

Broadly, the Vd is the apparent volume that relates the amount in the body to the concentration in plasma or blood. In general, AUC refers to the area under the concentration-time curve, a measure of exposure. As to `O=C(O)COC[C@H]1CC[C@H](COC(=O)N(c2ccccc2)c2ccc(Cl)cc2)CC1`, in the series on Rattus norvegicus [1], the fCmax amounted to 100 nM. In addition, in the series on Rattus norvegicus [2], the result was Active. The inhibition entry with Rattus norvegicus [3] was “Active”. For the same compound, in the series on Rattus norvegicus [4], the inhibition result is “Dose-dependent effect”. In addition, the Drug metabolism result (in the series with Plasma [5]; in the series on Plasma [6]; in series [16]) was “Metabolite_Detected” each time. The Drug uptake result (in series [7]; in series [13]; in the series on Plasma [14]) was “Active” each time. Also, the values for the clearance in series [8], in series [10] and in [18] were 3.37 mL/min/kg, 14.7 mL/min/kg and 7.12 mL/min/kg, respectively. For the same compound, the outcome in [9] and in series [19] was inactive. Besides, the outcome in series [11] was Active. The volume of distribution (Vd) was 0.308 L/kg in [12] and 10.1 L/kg in [17]. The compound also yielded an exposure (AUC) in the series on Rattus norvegicus [15] of 14600 ng·h/mL.
In the case of `O=C(COC[C@H]1CC[C@H](COC(=O)N(c2ccccc2)c2ccc(Cl)cc2)CC1)NCCS(=O)(=O)O`, the Drug degradation result in series [20] is on record as “Metabolite_Notdetected”. Moreover, the Drug metabolism result (in the series on Plasma [21]; in the series on Plasma [22]; in series [23]) was “Metabolite_Detected” throughout.
